Source: PubChem (several laboratories)
WT yeast gro inh = growth inhibition of WT yeast, mitochondrial fusion screen | mitochondrial fusion phenotypic screen, WT strain | 190,000 compounds, 2.1% hits | AID 1362 | inhibition, % at 10 µM; in the data active means inhibition above about 58%; tested in S. cerevisiae
Lmaj promast = reduces viability of Leishmania major promastigotes. resazurin fluorescence viability. inhibition, % at 10 µM. 200,000 compounds, 9% hits. AID 1063;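 further: promastigotes grown with compound for 44 hours at 28 °C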
Diaphorase inh = inhibits diaphorase or chemically oxidizes, flagging diaphorase assay artifacts | 190,000 compounds, 0.69% hits | diaphorase resazurin-to-resorufin fluorescence, NADH, 16 min; bacterial (C. kluyveri) enzyme, not human | inhibition, % at 20 µM;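 active means primary screen inhibition at 20 µM above a set limit, cut at about 50% in these data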
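Detection: fluorescence of resorufin formed from resazurin, Ex 544/Em 590 nm; test system: Clostridium kluyveri diaphorase enzyme; amount: 0.14 U/mL diaphorase, enzyme working solution; times: 16-min room-temperature incubation before reading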
G6PDH CS = inhibits Leuconostoc G6PDH, flagging false hits in G6PDH-based assays; Purified L. mesenteroides G6PDH, diaphorase/resazurin coupled fluorescence, 45 min; inhibition, % at 5 µM; 200,000 compounds, 0.12% hits
Diaphorase act = counter-screen for diaphorase-based assays: diaphorase activators and chemical reducers; AID 1229; Diaphorase/resazurin coupled assay, resorufin fluorescence, 16 min; stronger effect = higher value; 1 = vehicle wells, 0 = NADH-free wells; activation factor at 20 µM; 190,000 compounds, 0.005% hits;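 active means diaphorase activity raised at least twofold by the compound at 20 µM; inactive means activation factor below 2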
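System – purified diaphorase enzyme from Clostridium kluyveri · Input – enzyme 0.07 U/mL final · Also added – final NADH 0.114 mM, resazurin 0.1 mM · Measured by – fluorescence of resorufin, 544 nm excitation, 590 nm emission · Timing – 16 min enzyme reaction, ambient temperature · Measure – resorufin increase flagging diaphorase activators or reducers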
Each line names hits and unclear results; the compound was inactive in the other large screens. Shown are actives, neighbours in structure and some others; about 11% of the full set was active somewhere. Unless noted, no stated cut-off is given here; in the data, active means inhibition above about 50%; inactive means the rest.

O=C(NCc1ccc2c(c1)OCO2)c1ccc(N2C(=O)C3CCCCC3C2=O)cc1 (centres undefined)	none
CCOC(=O)/C(C#N)=C/c1ccc(OCC(=O)Nc2ccc(C)c(C)c2)c(OC)c1	Lmaj promast 52
O=C(c1ccc(NC(=S)NCc2ccco2)cc1)N1CCCCC1	none
CCOc1ccccc1OCCCOc1ccc(C)cc1Br	WT yeast gro inh 58
FC(F)Oc1ccc(NC(=S)NCc2ccccc2)cc1	none
O=C(Nc1cccc(S(=O)(=O)c2cccc(NC(=O)C3CC3)c2)c1)C1CC1	Lmaj promast 99.3
COc1cccc(/C=N/NC(=O)CNC(=O)c2ccc(S(=O)(=O)N3CCCC3)cc2)c1OC	none
CCCCC(=O)Nc1ccc(C(=O)NNC(=S)NC(=O)c2ccco2)cc1	none
CCn1c(SCC(=O)Nc2nc3ccc(OC)cc3s2)nc2c1c(=O)n(C)c(=O)n2C	none
Cc1cccc2nc(CSc3ccc(Cl)cc3)cn12	WT yeast gro inh 73.2
Cc1ccc(Cl)cc1NC(=O)CCN1C(=O)C2C3CCC(C3)C2C1=O (centres undefined)	none
COc1ccc2nc(/N=C/c3c(C)[nH]n(-c4ccc(C)cc4)c3=O)sc2c1	none
Cc1ccc(C(=O)N2CCN(Cc3ccc4c(c3)OCO4)CC2)o1	none
Oc1ccccc1-c1cc(-c2ccco2)[nH]n1	none
O=C1c2ccccc2C(=O)N1CCCc1c[nH]c2ccc(Cl)cc12	none
CCOC(=O)CNC(=O)C12CC3CC(CC(C3)C1)C2	none
O=C1C(NS(=O)(=O)c2cccs2)=C(N2CCN(c3cccc(Cl)c3)CC2)C(=O)c2ccccc21	Lmaj promast 98.5 (no result: WT yeast gro inh)
COc1ccc(-n2c(C)cc(/C=C3\SC(=S)N(Cc4ccco4)C3=O)c2C)cc1	Lmaj promast 67.6
Nc1nonc1C(=O)NCCNCc1cc(Br)ccc1OCc1ccccc1F	Lmaj promast 66.1
COc1ccc(C(=O)C2CCCN(Cc3cccn3-c3ccc(Cl)cn3)C2)c(OC)c1 (centres undefined)	Lmaj promast 95
Cc1ccc(C(C)C)c(OCCCNCc2cccnc2)c1	Lmaj promast 87.1
COc1ccc(CCNC(=O)C2CCN(S(=O)(=O)c3c(C)noc3C)CC2)cc1OC	Lmaj promast 53
COc1ccc(S(=O)(=O)N(CC(=O)N2CCN(c3ccccc3OC)CC2)c2ccccc2)cc1	Lmaj promast 90.8
CCc1ccc(NC(=O)C(=O)N/N=C(\C)CC(=O)NCc2ccc(Cl)cc2)cc1	none
Cc1cc(N=Cc2cc(Cl)ccc2O)no1	WT yeast gro inh 58.3
CC1(C)[C@H]2CC=C(CN3CCC(N4CCC(C(=O)N5CCCC5)CC4)CC3)[C@@H]1C2	Lmaj promast 89
COc1ccc(N(CC(=O)NCc2ccco2)S(=O)(=O)c2ccccc2)cc1	none
CCOCCCNCc1ccc(OCC(=O)N2CCOCC2)c(OC)c1	none
C=CCC(C)(NCc1ccccc1)c1ccc(C)cc1 (centres undefined)	Lmaj promast 69
COc1ccc(CCNC(=S)Nc2cc(C)cc(C)c2)cc1	WT yeast gro inh 59.0
COc1cc2[nH]c(=S)nc(NCCc3ccc(C)cc3)c2cc1OC	Lmaj promast 97
CCNCc1cc(Br)c(OCC(=O)Nc2ccccc2)c(OC)c1	Lmaj promast 101
O=[N+]([O-])c1cc(-n2cccc2)ccc1N1CCOCC1	none
CCOc1ccc(NC(=S)N2CCCN(Cc3cccc(Cl)c3)C2)cc1	Lmaj promast 82
CCN(CC)S(=O)(=O)c1ccc(N2CCOCC2)c(NC(=O)c2ccccc2)c1	none
O=C(/C=C/c1ccc(S(=O)(=O)N2CCOCC2)cc1)NCc1ccc(Cl)cc1	none
O=C(Nc1ccccc1)C1CCN(C(=O)c2ccccc2)CC1	none
Cn1c(SCc2ccc(Cl)cc2)nc(C(F)(F)F)cc1=O	none
CS(=O)(=O)N(Cc1ccccc1)c1ccc(C(=O)NCc2ccccc2)cc1	none
CCN(CC)S(=O)(=O)c1cc(NC(=O)c2n[nH]c(=O)c3ccccc23)ccc1C	Lmaj promast 66.0
COc1cc(CN2CCN(c3cccc(C)c3C)CC2)cc(Br)c1O	Lmaj promast 95
CCOC(=O)c1c(C)[nH]c(C)c1C(=O)CSc1nc2ccccc2n1CCC#N	none
O=C(Nc1nnc(CC(=O)N2CCCC2)s1)c1cnccn1	none (no result: Lmaj promast, Diaphorase inh, G6PDH CS, Diaphorase act)
Cc1cc(Nc2ccccc2)n(CCO)n1	none
CCCN1CCC(=NNc2ccc(S(N)(=O)=O)cc2[N+](=O)[O-])CC1	none
CCOc1cc(CNCc2cccs2)cc(Br)c1OC	none
COC(=O)c1ccc(-c2nc3ccccc3[nH]2)cc1	none
CCOc1ccc(C(=O)CCc2nc3ccccc3s2)cc1	none
Cc1ccc(CNC(=O)C2(NC(=O)Nc3ccc(C)cc3)CCCCC2)cc1	none
Cn1c(SCC(=O)N2CCN(c3ccccc3)CC2)nnc1-c1ccncc1	none
Cc1ccc(S(=O)(=O)N(C(=O)c2ccco2)c2cc3sc(=O)oc3c3ccccc23)cc1	Lmaj promast 98
Cc1ccc(/C=C/C(=O)NC(=S)Nc2ccccc2C(=O)NC2CCCCC2)cc1	Lmaj promast 83.2
Cc1ccccc1CN(CC(=O)Nc1cccc([N+](=O)[O-])c1)S(=O)(=O)c1ccc(Cl)cc1	Lmaj promast 99.6
CCC(=O)Nc1ccc(-c2nnc(SCC(=O)NCC3CCCO3)n2C)cc1 (centres undefined)	none
CC(C)(C)NS(=O)(=O)c1cnc(Cl)c(Cl)c1	WT yeast gro inh 60
COc1nc(Nc2ccc(OC)c(Cl)c2)nc(OC)n1	none
COc1ccc(Cl)cc1NC(=O)C12CCC(C)(C(=O)O1)C2(C)C (centres undefined)	none
CCCCOc1ccccc1C1C(C(=O)OC)=CN(CC)C=C1C(=O)OC	Lmaj promast 60.9
O=C(c1csc2c1CCCC2)N1CCN(c2cccc(C(F)(F)F)c2)CC1	none
O=C(COc1ccc(Cl)cc1)NCc1cn2cc(Cl)ccc2n1	none
CC(NC(=O)/C(=C/c1ccc(OC(F)F)cc1)c1ccccc1)c1ccccc1 (centres undefined)	WT yeast gro inh 65.3, Lmaj promast 78.0
O=C(c1ccccc1)c1cccc(NC(=O)c2ccc(Br)o2)c1	Lmaj promast 97
COc1ccc(C(=O)N(C(C)C)C(C)C)c(OC)c1	none
Cc1ccc(C(=O)O)cc1-c1ccc(/C=C2\SC(=O)N(CC(=O)Nc3ccccc3)C2=O)o1	Diaphorase inh 57.0
COc1ccc(Cc2noc(CN3CCN(Cc4csc(C)n4)CC3)n2)cc1OC	none
COc1ccccc1C(=O)NNC(=O)c1ccc(NC(=O)CC(C)C)cc1	none
COc1ccc(NC(=S)N2CCNC(=O)C2CC(=O)Nc2cccc(Cl)c2C)cc1 (centres undefined)	Lmaj promast 52
c1ccc(Cn2nnnc2CN2CCN(Cc3ccc4c(c3)OCO4)CC2)cc1	Lmaj promast 89
